Data set [1] has as its system MDA-MB-231. Description: Induction of autophagy in human MDA-MB-231 cells assessed as induction of LC3-II accumulation at 10 umol/L for 48 hrs by Western blot analysis. Conditions: dose 10.0 µmol/L. (A western blot detects proteins with antibodies after separation by electrophoresis.)
In data set [2] the test system is MDA-MB-231. Description: Induction of autophagy in human MDA-MB-231 cells assessed as change in total LAMP2 expression at 20 umol/L measured after 24 hrs in presence of bafilomycin A1 by Western blot analysis. The format is toxicity, cell-based. Conditions: mda-mb-231, 24 h, 20 µM, dose 20 µmol/L.
The subject of data set [3] is HepG2. Description: Cytotoxicity against human HepG2 cells assessed as effect on cell viability after 72 hrs by MTT analysis. The format is functional, cell-based. Put shortly:
(§1)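 Cells in DMEM with 10% FBS at 37°C, 5% CO2, plated in 96-well plates and drug-treated for 72 h. MTT 0.5 mg/ml added for 4 h, formazan dissolved in DMSO, absorbance read at 550 nm. Means and SDs; Student's t-test.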

Data set [4] deals with HepG2. Description: Cytotoxicity against human HepG2 cells assessed as effect on cell viability incubated for 72 hrs by MTT analysis. Type of data set: functional, cell-based. Put shortly:
as §1

In data set [5] the test system is MDA-MB-231. Description: Cytotoxicity against human MDA-MB-231 cells assessed as cell viability at 5 umol/L after 72 hrs by MTT analysis relative to control. Type of data set: functional. Particulars: MDA-MB-231, 72 h, dose 5 µmol/L, read-out: Activity. Put shortly:
as §1

Data set [6] has as its target Histone-lysine N-methyltransferase EZH2 (Homo sapiens) (UniProt Q15910). Description: Inhibition of EZH2 in human A549 cells assessed as reduction in H3K27-me3 level at 20 umol/L incubated for 72 hrs by Western blot analysis. The format is cell-based. Particulars: dose 20.0 µmol/L.
Data set [7] deals with MDA-MB-231. Description: Cytotoxicity against human MDA-MB-231 cells assessed as reduction in cell viability at >5 umol/L after 72 hrs by MTT analysis. Type of data set: functional, cell-based. Conditions: dose > 5.0 µmol/L. Put shortly:
as §1

The test system of data set [8] is A549. Description: […] in human A549 cells assessed as induction of LC3-II accumulation at 10 to 20 umol/L measured after 24 hrs by Western blot analysis. The format is functional, cell-based. Conditions: dose 10-20 µmol/L. Put shortly:
(§2)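 A549 and HepG2 cells drug-treated with or without bafilomycin A1. Lysates made in Tris pH 7.5/NP-40 buffer with protease and phosphatase inhibitors, 25–50 μg run on 7–12% SDS-PAGE, probed for LC3B, ECL detection.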

Data set [9] relates to HepG2. Description: Potentiation of sorafenib-induced anticancer activity in human HepG2 cells at 10 umol/L measured after 72 hrs by MTT assay. Type of data set: functional, cell-based. Particulars: dose 10.0 µmol/L. Put shortly:
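HepG2 cells given a range of sorafenib doses, with or without 10 μmol/l compound, for 72 h. Viability by MTT (0.5 mg/ml, 4 h, DMSO, A550). Student's t-test against untreated cells.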

Data set [10] concerns the target Histone-lysine N-methyltransferase EZH2 (Homo sapiens) (UniProt Q15910). Description: Inhibition of EZH2 in human MDA-MB-231 cells assessed as reduction in H3K27-me3 level at 20 umol/L incubated for 72 hrs by Western blot analysis. Conditions: dose 20.0 µmol/L. The format is cell-based.
The test system of data set [11] is MDA-MB-231. Description: Induction of autophagy in human MDA-MB-231 cells assessed as change in total LAMP2 expression at 20 umol/L measured after 24 hrs by Western blot analysis. The format is toxicity, cell-based. Particulars: mda-mb-231, 24 h, 20 µM, dose 20 µmol/L.
In data set [12] the test system is A549. Description: […] in human A549 cells assessed as induction of LC3-II accumulation at 10 to 20 umol/L measured after 24 hrs in presence of bafilomycin A1 by Western blot analysis. The format is functional, cell-based. Conditions: dose 10-20 µmol/L. Put shortly: as §2
The test system of data set [13] is MDA-MB-231. Description: Induction of autophagy in human MDA-MB-231 cells assessed as reduction in expression of p62 at 20 umol/L incubated for 24 hrs by Western blot analysis. Particulars: dose 20.0 µmol/L. The format is functional, cell-based.
The test system of data set [14] is HepG2. Description: […] in human HepG2 cells assessed as induction of LC3-II accumulation at 10 to 20 umol/L measured after 24 hrs by Western blot analysis. The format is functional, cell-based. Conditions: dose 10-20 µmol/L. Put shortly:
as §2

Data set [15] concerns HepG2. Description: […] in human HepG2 cells assessed as induction of LC3-II accumulation at 10 to 20 umol/L measured after 24 hrs in presence of bafilomycin A1 by Western blot analysis. Type of data set: functional, cell-based. Particulars: dose 10-20 µmol/L. Put shortly: as §2
The subject of data set [16] is MDA-MB-231. Description: Induction of apoptosis in human MDA-MB-231 cells assessed as induction of cleavage of PARP at 10 to 20 umol/L incubated for 72 hrs by Western blot analysis. The format is functional, cell-based. Particulars: dose 10-20 µmol/L.
For data set [17], the target named is Histone-lysine N-methyltransferase EZH2 (Homo sapiens) (UniProt Q15910). Description: Inhibition of EZH2 in human HepG2 cells assessed as reduction in H3K27-me3 level at 20 umol/L incubated for 72 hrs by Western blot analysis. Type of data set: cell-based. Conditions: dose 20.0 µmol/L.
Data set [18] deals with MDA-MB-231. Description: Induction of autophagy in human MDA-MB-231 cells assessed as induction of LC3-II accumulation at 10 to 20 umol/L incubated for 24 hrs by Western blot analysis. Particulars: dose 10-20 µmol/L. Type of data set: functional, cell-based.
The test system of data set [19] is HepG2. Description: Potentiation of sorafenib-induced anticancer activity in human HepG2 cells assessed as increase in cleaved PARP expression at 10 umol/L measured after 72 hrs by Western blot analysis. The format is functional, cell-based. Conditions: dose 10.0 µmol/L. Put shortly:
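HepG2 cells given 5 μmol/l sorafenib, with or without 10 μmol/l compound, for 72 h. Whole-cell lysates immunoblotted for PARP1, LC3B and β-actin.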

Data set [20] has as its system MDA-MB-231. Description: Induction of apoptosis in human MDA-MB-231 cells assessed as induction of cleavage of caspase-3 at 10 to 20 umol/L incubated for 72 hrs by Western blot analysis. Type of data set: functional, cell-based. Particulars: dose 10-20 µmol/L.
Data set [21] has as its system MDA-MB-231. Description: […] in human MDA-MB-231 cells assessed as induction of LC3-II accumulation at 2 umol/L for 48 hrs by Western blot analysis. The format is functional, cell-based. Particulars: dose 2.0 µmol/L.
Data set [22] has as its system MDA-MB-231. Description: […] in human MDA-MB-231 cells assessed as induction of LC3-II accumulation at 1 umol/L for 48 hrs by Western blot analysis. The format is functional, cell-based. Particulars: dose 1.0 µmol/L.
Data set [23] has as its system MDA-MB-231. Description: Induction of apoptosis in human MDA-MB-231 cells assessed as cleavage of PARP at 0.75 umol/L incubated for 72 hrs by Western blot analysis. The format is functional, cell-based. Particulars: dose 0.75 µmol/L.
In data set [24] the test system is MDA-MB-231. Description: Induction of apoptosis in human MDA-MB-231 cells assessed as cleavage of caspase-3 at 0.75 umol/L incubated for 72 hrs by Western blot analysis. Type of data set: functional, cell-based. Particulars: dose 0.75 µmol/L.

From ChEMBL document CHEMBL5712884, “S-Adenosyl-L-methionine-competitive inhibitors of the histone methyltransferase EZH2 induce autophagy and enhance drug sensitivity in cancer cells” (Anticancer Drugs, 2015) come the findings set out here.

Each structure is given as a SMILES string. Calls of active or inactive are those of the source. No cut-off for these calls is given here.

Sequence of Histone-lysine N-methyltransferase EZH2 (Homo sapiens) (Q15910 whole entry, looked up): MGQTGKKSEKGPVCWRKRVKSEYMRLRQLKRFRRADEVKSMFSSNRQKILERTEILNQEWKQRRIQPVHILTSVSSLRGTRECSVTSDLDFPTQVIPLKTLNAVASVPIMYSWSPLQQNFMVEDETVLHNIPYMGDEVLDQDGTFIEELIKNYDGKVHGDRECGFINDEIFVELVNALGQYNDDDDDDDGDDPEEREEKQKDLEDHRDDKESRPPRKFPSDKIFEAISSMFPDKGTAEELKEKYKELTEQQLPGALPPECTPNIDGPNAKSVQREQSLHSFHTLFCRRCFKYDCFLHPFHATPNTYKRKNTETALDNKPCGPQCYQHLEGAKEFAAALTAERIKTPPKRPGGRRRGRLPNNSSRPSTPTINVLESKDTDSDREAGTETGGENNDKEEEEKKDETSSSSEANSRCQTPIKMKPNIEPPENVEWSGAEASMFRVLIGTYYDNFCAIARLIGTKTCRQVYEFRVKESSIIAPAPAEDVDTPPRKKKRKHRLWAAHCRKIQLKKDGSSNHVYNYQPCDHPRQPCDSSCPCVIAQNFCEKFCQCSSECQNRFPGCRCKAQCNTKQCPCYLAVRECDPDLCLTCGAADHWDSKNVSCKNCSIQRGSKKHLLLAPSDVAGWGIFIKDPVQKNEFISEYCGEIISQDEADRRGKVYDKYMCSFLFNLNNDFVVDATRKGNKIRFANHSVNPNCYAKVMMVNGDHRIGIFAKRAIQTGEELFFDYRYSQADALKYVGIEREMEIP

As for `CCCc1cc(C)[nH]c(=O)c1CNC(=O)c1cc(-c2ccc(N3CCN(C(C)C)CC3)nc2)cc2c1cnn2C(C)C`, the outcome in data set [1] was Active.

For the compound `Nc1nccc2c1ncn2[C@@H]1C=C(CO)[C@@H](O)[C@H]1O`, the Activity result in data set [2] and in data set [11] was “Non-Toxic” throughout. For the same compound, the result in data set [3], in data set [4], in data set [13] and in [16] was Active. Further, in [5], the viability at 5 µM stood at 67%. For the same compound, the inhibition entry in [6], in data set [10] and in data set [17] was “Active” throughout. The result in data set [7], in data set [8], in [9], in [12], in data set [14] and in data set [15] was inactive. The result in [18], in [19] and in [20] was inactive.

As to `O=C(CCCCCCC(=O)Nc1ccccc1)NO`, in data set [21], the result was Active.

Consider `COc1cccc2c1C(=O)c1c(O)c3c(c(O)c1C2=O)C[C@@](O)(C(=O)CO)C[C@@H]3O[C@H]1C[C@H](N)[C@H](O)[C@H](C)O1`, for which the result in data set [22], in data set [23] and in [24] was Active.
